Measured values as given in ChEMBL document CHEMBL3407480, “6-Sulfonylbenzothiazolones as potential scaffolds for the design of 5-HT6 ligands” (Eur J Med Chem, 2015).

Legend:
[1] = Cytotoxicity against human SH-SY5Y cells assessed as inhibition of cell growth after 72 hrs by MTT assay; assay type: cell-based
Summary of the method: (§1)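 SH-SY5Y cells grown in DMEM with 2 mM L-glutamine, streptomycin, 100 IU/mL penicillin, 1 mM non-essential amino acids, 10% heat-inactivated FBS, 37 °C, 5% CO₂. Seeded at 2000 cells/well, serum-starved 24 h for synchrony, then exposed to test compounds (DMSO below 0.1%) at various concentrations up to 100. Growth read by MTT colorimetric assay after 72 h.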

[2] = biological target: T1, 5-hydroxytryptamine receptor 6 (Homo sapiens, UniProt P50406); experiment: Displacement of [3H]LSD from human 5-HT6 receptor expressed in HEK293 cell membranes at 100 nM incubated for 60 mins by radioligand binding assay
Summary of the method: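 Competition binding on membranes of HEK-293 cells transiently expressing human 5-HT6; 4 of protein incubated 60 min at 37 °C in duplicate with 2.5 nM [3H]-LSD in 50 mM Tris-HCl pH 7.4, 10 mM MgCl₂, 0.5 mM EDTA. Compounds tested at 10^-7 M for % displacement (n = 3), then Ki calculated. GF/C filtration, five ice-cold buffer washes.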

[3] = Cytotoxicity against human SH-SY5Y cells assessed as inhibition of cell growth at 100 uM after 72 hrs by MTT assay; assay type: cell-based; settings: read-out: GI; summary of the method: as §1
[4] = biological target: T1, 5-hydroxytryptamine receptor 6; experiment: Displacement of [3H]LSD from human 5-HT6 receptor expressed in HEK293 cell membranes incubated for 60 mins by radioligand binding assay

T1 sequence (P50406 whole entry): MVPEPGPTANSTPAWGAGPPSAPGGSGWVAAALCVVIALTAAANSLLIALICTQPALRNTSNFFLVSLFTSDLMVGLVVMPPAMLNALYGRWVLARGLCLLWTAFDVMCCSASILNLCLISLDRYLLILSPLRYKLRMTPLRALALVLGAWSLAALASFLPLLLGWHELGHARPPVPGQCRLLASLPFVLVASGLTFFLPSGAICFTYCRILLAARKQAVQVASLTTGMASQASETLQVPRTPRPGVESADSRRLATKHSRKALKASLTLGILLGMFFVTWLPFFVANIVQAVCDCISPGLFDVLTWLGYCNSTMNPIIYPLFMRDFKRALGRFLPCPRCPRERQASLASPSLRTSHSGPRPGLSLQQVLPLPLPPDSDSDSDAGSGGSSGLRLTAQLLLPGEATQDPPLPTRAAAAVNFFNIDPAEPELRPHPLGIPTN

SMILES | inhibition [2] [%] | Ki [4] [µM] | IC50 [1] [µM] | inhibition at 72 h, 100 µM [3] [%]
CN(c1ccccc1)S(=O)(=O)c1ccc2c(c1)sc(=O)n2CCN1CCCCC1 | 0 | – | 50 | –
O=c1sc2cc(S(=O)(=O)c3ccccc3)ccc2n1CCN1CCCCC1 | 11 | – | 44.1 | –
O=c1sc2cc(S(=O)(=O)Nc3cccc4ccccc34)ccc2n1CCN1CCCCC1 | 3 | – | 25.2 | –
O=c1sc2cc(NS(=O)(=O)c3ccc4ccccc4c3)ccc2n1CCN1CCCCC1 | 4 | – | – | 5
O=c1sc2cc(NS(=O)(=O)c3ccc4ccccc4c3)ccc2n1CCN1CCCC1 | 0 | – | – | 28
CN(c1cccc2ccccc12)S(=O)(=O)c1ccc2c(c1)sc(=O)n2CCN1CCCC1 | 40 | – | 102 | –
O=c1sc2cc(NS(=O)(=O)c3ccccc3)ccc2n1CCN1CCCCC1 | 6 | – | – | 39
O=c1sc2cc(N(S(=O)(=O)c3ccccc3)S(=O)(=O)c3ccccc3)ccc2n1CCN1CCCC1 | 20 | – | – | 19
O=c1sc2cc(S(=O)(=O)Nc3cccc4ccccc34)ccc2n1CCN1CCCC1 | 0 | – | 68.6 | –
CN(c1cccc2ccccc12)S(=O)(=O)c1ccc2c(c1)sc(=O)n2CCN1CCCCC1 | 14 | – | 91.9 | –

Continued, in another order:

inhibition [2] [%] | Ki [4] [µM] | SMILES | IC50 [1] [µM] | inhibition at 72 h, 100 µM [3] [%]
37 | – | O=c1sc2cc(S(=O)(=O)Nc3ccccc3)ccc2n1CCN1CCCC1 | 10 | –
5 | – | CN(C)CCn1c(=O)sc2cc(S(=O)(=O)N(C)c3ccccc3)ccc21 | 91 | –
21 | – | CN(C)CCn1c(=O)sc2cc(S(=O)(=O)Nc3ccccc3)ccc21 | – | 0
7 | – | O=c1sc2cc(S(=O)(=O)Nc3ccccc3)ccc2n1CCN1CCCCC1 | 17.4 | –
10 | – | CN(c1ccccc1)S(=O)(=O)c1ccc2c(c1)sc(=O)n2CCN1CCCC1 | 49.5 | –
16 | – | CN(C)CCn1c(=O)sc2cc(S(=O)(=O)c3ccccc3)ccc21 | 86.9 | –
22 | – | CN(C)CCn1c(=O)sc2cc(NS(=O)(=O)c3ccc4ccccc4c3)ccc21 | – | 17
5 | – | CN(C)CCn1c(=O)sc2cc(NS(=O)(=O)c3ccccc3)ccc21 | – | 20
0 | – | CN(C)CCn1c(=O)sc2cc(S(=O)(=O)N(C)c3cccc4ccccc34)ccc21 | 29 | –
– | 0.1 | CN(C)CCn1c(=O)sc2cc(S(=O)(=O)Nc3cccc4ccccc34)ccc21 | 45.7 | –
11 | – | O=c1sc2cc(NS(=O)(=O)c3ccccc3)ccc2n1CCN1CCCC1 | – | 25
